Results gathered from unrelated publications.
Each line is one published result; the experiments were not run side by side.
Target: Serine/threonine-protein kinase PAK 2 (PAK2, Homo sapiens, UniProt Q13177)

Structure (SMILES)	read-out	mode	technique	concentration	measurement	value
COc1ncccc1-c1cnn2ccc(N3CCN(C(=O)OC(C)C)CC3)nc12	binding	–	competition with immobilised ligand	1 µM	remaining binding	100%
Nc1ncc(-c2nc(N3CCOCC3)nc(N3CCOCC3)n2)c(C(F)F)n1	binding	–	competition with immobilised ligand	10 µM	remaining binding	58%
O=c1[nH]c2ccccc2n1C1CCN(Cc2ccc(-c3[nH]c4cc5ncnc5cc4nc3-c3ccccc3)cc2)CC1	cell-free assay	–	–	0.5 µM	remaining signal	99.2%
COc1cc(Nc2ncc(F)c(Nc3ccc4c(n3)NC(=O)C(C)(C)O4)n2)cc(OC)c1OC	binding	–	competition with immobilised ligand	10 µM	inhibition	64%
Cn1cc(-c2cccc(N3CCc4c(sc5c4CC(C)(C)C5)C3=O)c2CO)cc(Nc2ccncn2)c1=O	enzyme activity	inhibitor	–	1 µM	inhibition	6%
C#Cc1n[nH]c2c(-c3cn(C(C)c4ccccn4)c(=O)[nH]c3=O)cc(F)cc12 (stereo not drawn)	enzyme activity	inhibitor	–	1 µM	inhibition	-6.9%
Cn1cc(-c2cc(F)cc(N3CCn4c(cc5c4CCCC5)C3=O)c2CO)cc(Nc2ccc(N3CCN(C4COC4)CC3)cn2)c1=O	enzyme activity	inhibitor	–	0.1 µM	inhibition	11%
C#Cc1n[nH]c2c(-c3cn([C@@H](C)c4ccccc4)c(=O)[nH]c3=O)cc(F)cc12	enzyme activity	inhibitor	–	0.1 µM	inhibition	1.7%
Cn1cncc1[C@](O)(COc1ccc(C#N)cc1-c1ccc(OC(F)(F)F)cc1)c1ccc(C#N)cc1	cell-free assay	–	competition with immobilised ligand	1 µM	remaining binding	93%
